We go through 21 compounds from paper PMC7747014 (Journal of medicinal chemistry, 2015).

Counter-ions that a name gives are not always drawn. Like-named read-outs stand apart in the source and are kept apart here.

For data set [1], the target named is recombinant TDP1 (Homo sapiens, UniProt Q9NUW8). Briefly: Gel-based assay measuring the inhibition of recombinant TDP1. Format: biochemical. The settings on record: for IC50: read-out: TDP1 inhibition, semiquantitative IC50 scale.
Data set [2] has as its target T1, Human recombinant Top1 (Homo sapiens, UniProt P11387).
T1 sequence (P11387 1-765): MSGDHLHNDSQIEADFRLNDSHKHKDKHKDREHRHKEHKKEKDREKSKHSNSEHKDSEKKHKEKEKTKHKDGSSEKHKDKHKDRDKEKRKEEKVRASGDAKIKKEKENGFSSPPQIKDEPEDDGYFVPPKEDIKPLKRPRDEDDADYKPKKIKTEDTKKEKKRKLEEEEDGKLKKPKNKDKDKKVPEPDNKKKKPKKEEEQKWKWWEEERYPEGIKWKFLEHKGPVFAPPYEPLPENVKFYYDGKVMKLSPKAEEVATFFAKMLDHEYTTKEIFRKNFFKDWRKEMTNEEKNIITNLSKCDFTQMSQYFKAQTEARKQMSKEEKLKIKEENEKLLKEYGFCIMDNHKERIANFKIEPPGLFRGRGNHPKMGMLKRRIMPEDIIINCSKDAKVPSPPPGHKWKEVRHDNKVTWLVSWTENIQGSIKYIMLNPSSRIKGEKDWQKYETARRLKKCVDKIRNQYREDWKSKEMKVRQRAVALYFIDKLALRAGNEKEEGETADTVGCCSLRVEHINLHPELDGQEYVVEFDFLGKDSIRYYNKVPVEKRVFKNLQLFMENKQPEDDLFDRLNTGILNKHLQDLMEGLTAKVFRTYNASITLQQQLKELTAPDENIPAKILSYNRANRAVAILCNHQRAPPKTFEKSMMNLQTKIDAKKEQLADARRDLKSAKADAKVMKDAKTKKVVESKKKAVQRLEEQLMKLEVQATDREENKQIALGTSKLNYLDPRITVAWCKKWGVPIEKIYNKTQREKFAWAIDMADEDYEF
The data set can be described thus: Top1-mediated DNA cleavage assay. It counts as biochemical. Conditions: graded relative to 1 μM camptothecin.

Data set [3] has as its system 60 common human cancer cell lines (NCI-60). Briefly: NCI-60 five-dose screen, mean-graph midpoint. Format: cell-based. The gist of the method: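 NCI-DTP screen across 60 human cancer cell lines. One-dose prescreen at 10 μM; compounds passing the cutoff went to five concentrations, 100 μM to 10 nM. GI50 per cell line interpolated from five-dose data.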
Data set [4] has as its system colon HCT-116. Conditions: read-out: cytotoxicity (GI50 in μM) colon HCT-116; cited from earlier work.
Data set [5] has as its target T1, Human recombinant Top1. The settings on record: graded relative to 1 μM camptothecin; cited from earlier work.
The subject of data set [6] is melanoma UACC-62. Conditions: read-out: cytotoxicity (GI50 in μM) melanoma UACC-62; cited from earlier work.
In data set [7] the test system is CNS SF-539. Conditions: read-out: cytotoxicity (GI50 in μM) CNS SF-539; cited from earlier work.
Data set [8] has as its system renal SN12C. Conditions: read-out: cytotoxicity (GI50 in μM) renal SN12C; cited from earlier work.
Data set [9] has as its system lung HOP-62. The settings on record: read-out: cytotoxicity (GI50 in μM) lung HOP-62; cited from earlier work.
Data set [10] deals with prostate DU-145. Conditions: read-out: cytotoxicity (GI50 in μM) prostate DU-145; cited from earlier work.
The test system of data set [11] is breast MCF7. Conditions: read-out: cytotoxicity (GI50 in μM) breast MCF7; cited from earlier work.
The subject of data set [12] is ovarian OVACAR-3. The settings on record: read-out: cytotoxicity (GI50 in μM) ovarian OVACAR-3; cited from earlier work.
Data set [13] deals with 60 common human cancer cell lines (NCI-60). The settings on record: read-out: MGM; average GI50 across 60 cell lines; cited from earlier work.
Setting [14] is: Homo sapiens, 60 cell, read-out: MGM.
The mark [15] stands for this setting: read-out: MGM values, range over the named series.

Sequence of recombinant TDP1 (Q9NUW8 whole entry): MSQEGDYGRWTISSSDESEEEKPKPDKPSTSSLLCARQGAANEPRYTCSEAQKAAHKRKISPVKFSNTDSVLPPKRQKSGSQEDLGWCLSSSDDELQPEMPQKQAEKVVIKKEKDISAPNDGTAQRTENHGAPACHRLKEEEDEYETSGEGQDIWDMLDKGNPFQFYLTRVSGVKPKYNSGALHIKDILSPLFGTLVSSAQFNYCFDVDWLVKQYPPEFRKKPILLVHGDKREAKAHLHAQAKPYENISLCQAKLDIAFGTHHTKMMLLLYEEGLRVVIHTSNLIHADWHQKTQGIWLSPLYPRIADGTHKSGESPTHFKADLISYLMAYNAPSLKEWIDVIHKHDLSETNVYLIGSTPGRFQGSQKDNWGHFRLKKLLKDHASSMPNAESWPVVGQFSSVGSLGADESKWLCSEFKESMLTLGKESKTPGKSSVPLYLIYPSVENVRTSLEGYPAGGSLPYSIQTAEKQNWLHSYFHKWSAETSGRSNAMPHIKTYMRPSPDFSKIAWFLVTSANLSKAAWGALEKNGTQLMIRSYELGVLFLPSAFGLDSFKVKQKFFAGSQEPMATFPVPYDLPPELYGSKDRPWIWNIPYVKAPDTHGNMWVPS

For the compound `O=C1c2ccccc2-c2c1c1ccccc1c(=O)n2CCCNCCCNCCCn1c2c(c3ccccc3c1=O)C(=O)c1ccccc1-2` [Compound 72], the IC50 in data set [1] was in the range of 1000 to 12000 nM.
Regarding `Cl.NCCCn1c2c(c3ccc([N+](=O)[O-])cc3c1=O)C(=O)c1cccc(O)c1-2` [Compound 45, 6-(3-Aminopropyl)-7-hydroxy-3-nitro-5H-indeno[1,2-c]-isoquinoline-5,11(6H)-dione Hydrochloride], in [2], the Top1 cleavage entry was “++ (50–75% activity)”. For the same compound, in data set [1], the “TDP1 inhibitory activity (in words)” value is on record as “TDP1 inhibitors” and the IC50 fell in the range of 12000 to 37000 nM.
Consider `Br.NCCCn1c2c(c3ccc([N+](=O)[O-])cc3c1=O)C(=O)c1ccc(O)cc1-2` [Compound 63, 6-(3-Aminopropyl)-8-hydroxy-3-nitro-5H-indeno[1,2-c]-isoquinoline-5,11(6H)-dione Hydrobromide], for which, in data set [1], the “TDP1 inhibitory activity (in words)” value is “TDP1 inhibitors”. For the same compound, the IC50 in [1] lay within 1000 to 12000 nM. Also, the figures for the GI50 in data set [3] (setting [14]) and in data set [3] (setting [15]) were 410 ± 1000 nM and 56 to 407 nM, respectively.
As to `Br.NCCCn1c2c(c3ccc([N+](=O)[O-])cc3c1=O)C(=O)c1cc(O)ccc1-2` [Compound 71, 6-(3-Aminopropyl)-9-hydroxy-3-nitro-5H-indeno[1,2-c]-isoquinoline-5,11(6H)-dione Hydrobromide], the Top1 cleavage entry in [2] is listed as “++++”. Besides, in data set [1], the “TDP1 inhibitory activity (in words)” value is recorded as “TDP1 inhibitors” and the IC50 fell in the range of 37000 to 111000 nM. Moreover, the GI50 in [3] (setting [14]) is 120 nM.
Take `O=C1c2cccc(O)c2-c2c1c1ccc([N+](=O)[O-])cc1c(=O)n2CCCn1ccnc1` [Compound 44, 6-(3-(1H-Imidazol-1-yl)propyl)-7-hydroxy-3-nitro-5H-indeno[1,2-c]isoquinoline-5,11(6H)-dione]: in [2], the Top1 cleavage result is recorded as “+++ (75–95% activity)”.
In the case of `COc1cc2c(cc1O)C(=O)c1c-2n(CCCN2CCOCC2)c(=O)c2cc([N+](=O)[O-])ccc12` [Compound 21, 9-Hydroxy-8-methoxy-6-(3-morpholinopropyl)-3-nitro-5H-indeno[1,2-c]isoquinoline-5,11(6H)-dione Hydrobromide], in data set [3] (setting [15]), the GI50 was in the range of 16 to 21 nM.
`Br.O=C1c2ccc(O)cc2-c2c1c1ccc([N+](=O)[O-])cc1c(=O)n2CCCN1CCOCC1` [Compound 55, 8-(Hydroxy)-6-(3-morpholinopropyl)-3-nitro-5H-indeno[1,2-c]-isoquinoline-5,11(6H)-dione]: the Top1 cleavage entry in [2] was “++++”. The GI50 in data set [3] (setting [15]) was 56 to 407 nM.
On to `O=C1c2c(O)cccc2-c2c1c1ccc([N+](=O)[O-])cc1c(=O)n2CCCN1CCOCC1` [Compound 56, 10-(Hydroxy)-6-(3-morpholinopropyl)-3-nitro-5H-indeno[1,2-c]-isoquinoline-5,11(6H)-dione], for which the GI50 in data set [3] (setting [14]) was 3500 nM; in data set [3] (setting [15]), 234 to 3550 nM.
For `O=C1c2c(O)cccc2-c2c1c1ccc([N+](=O)[O-])cc1c(=O)n2CCCn1ccnc1` [Compound 60, 6-(3-(1H-Imidazol-1-yl)propyl)-10-hydroxy-3-nitro-5H-indeno-[1,2-c]isoquinoline-5,11(6H)-dione Hydrobromide], the GI50 in data set [3] (setting [15]) fell in the range of 234 to 3550 nM.
On to `O=C1c2cccc(O)c2-c2c1c1ccc([N+](=O)[O-])cc1c(=O)n2CCCN1CCOCC1` [Compound 43, 7-Hydroxy-6-(3-morpholinopropyl)-3-nitro-5H-indeno[1,2-c]-isoquinoline-5,11(6H)-dione], for which the Top1 cleavage entry in [2] is “++ (50–75% activity)”.
Consider `Br.O=C1c2cc(O)ccc2-c2c1c1ccc([N+](=O)[O-])cc1c(=O)n2CCCN1CCOCC1` [Compound 69, 9-Hydroxy-6-(3-morpholinopropyl)-3-nitro-5H-indeno[1,2-c]-isoquinoline-5,11(6H)-dione Hydrobromide], for which the Top1 cleavage result in data set [2] is on record as “+++++”.
`COc1ccc2c(c1)C(=O)c1c-2n(CCCN)c(=O)c2cc([N+](=O)[O-])ccc12` [Compound 5]: the GI50 in [4], in data set [6], in data set [7], in [8] and in data set [9] was under 0.01 µM each time. In data set [5], the Top1 cleavage entry is “+++++”.
For `Br.COc1cc2c(cc1O)-c1c(c3ccc([N+](=O)[O-])cc3c(=O)n1CCCN)C2=O` [Compound 36, 6-(3-Aminopropyl)-8-hydroxy-9-methoxy-3-nitro-5H-indeno[1,2-c]isoquinoline-5,11(6H)-dione Hydrobromide], in [1], the “TDP1 inhibitory activity (in words)” value is reported as “TDP1 inhibitors” and the IC50 fell in the range of 12000 to 37000 nM.
Regarding `COc1cc2c(cc1O)-c1c(c3cc(OC)c(OC)cc3c(=O)n1CCCn1ccnc1)C2=O` [Compound 9], the GI50 in [4] was over 100 µM; in data set [10] it was over 100 µM; in data set [6], 0.33 µM; in data set [11] it was 0.05 µM; in [12], over 100 µM; in data set [13], 42000 ± 7000 nM. In addition, the GI50 in data set [9] is over 100 µM. Further, in [5], the Top1 cleavage result is “++(+)”.
For `COc1cc2c(cc1O)C(=O)c1c-2n(CCCn2ccnc2)c(=O)c2cc([N+](=O)[O-])ccc12` [Compound 23, 6-(3-(1H-Imidazol-1-yl)propyl)-9-hydroxy-8-methoxy-3-nitro-5H-indeno[1,2-c]isoquinoline-5,11(6H)-dione Hydrobromide], the GI50 in data set [3] (setting [15]) was 16 to 21 nM.
As to `Br.COc1cc2c(cc1O)-c1c(c3ccc([N+](=O)[O-])cc3c(=O)n1CCCn1ccnc1)C2=O` [Compound 34, 6-(3-(1H-Imidazol-1-yl)propyl)-8-hydroxy-9-methoxy-3-nitro-5H-indeno[1,2-c]isoquinoline-5,11(6H)-dione Hydrobromide], the Top1 cleavage entry in data set [2] is “++(+)”. For the same compound, in data set [1], the IC50 fell in the range of 12000 to 37000 nM. For the same compound, the GI50 in data set [3] (setting [14]) amounted to 740 nM.
As for `Br.COc1cc2c(cc1O)C(=O)c1c-2n(CCCN)c(=O)c2cc([N+](=O)[O-])ccc12` [Compound 25, 6-(3-Aminopropyl)-9-hydroxy-8-methoxy-3-nitro-5H-indeno[1,2-c]isoquinoline-5,11(6H)-dione Hydrobromide], in data set [1], the “TDP1 inhibitory activity (in words)” value was “TDP1 inhibitors” and the IC50 lay in the range of 12000 to 37000 nM. In addition, the GI50 in [3] (setting [15]) is 16 to 21 nM.
Consider `O=C1c2ccc(O)cc2-c2c1c1ccc([N+](=O)[O-])cc1c(=O)n2CCCn1ccnc1` [Compound 59, 6-(3-(1H-Imidazol-1-yl)propyl)-8-hydroxy-3-nitro-5H-indeno[1,2-c]isoquinoline-5,11(6H)-dione Hydrobromide], for which, in [3] (setting [15]), the GI50 lay within 56 to 407 nM.
For `Br.NCCCn1c2c(c3ccc([N+](=O)[O-])cc3c1=O)C(=O)c1c(O)cccc1-2` [Compound 64, 6-(3-Amino-propyl)-10-hydroxy-3-nitro-5H-indeno[1,2-c]isoquinoline-5,11(6H)-dione Hydrobromide], in data set [1], the “TDP1 inhibitory activity (in words)” value is reported as “TDP1 inhibitors”. Besides, in data set [1], the IC50 fell in the range of 12000 to 37000 nM. For the same compound, the GI50 in [3] (setting [14]) was 2000 nM; in [3] (setting [15]), 234 to 3550 nM.
For `COc1cccc2c1-c1c(c3ccc([N+](=O)[O-])cc3c(=O)n1CCCN)C2=O` [Compound 4], the GI50 is 1.1 µM in data set [10], 2.3 µM in data set [6], 2.3 µM in [12] and 1.1 µM in [9]. The Top1 cleavage entry in data set [5] is “++++”.
With `COc1cc2c(cc1O)-c1c(c3ccc([N+](=O)[O-])cc3c(=O)n1CCCN1CCOCC1)C2=O` [Compound 32, 8-Hydroxy-9-methoxy-6-(3-morpholinopropyl)-3-nitro-5H-indeno[1,2-c]isoquinoline-5,11(6H)-dione Hydrobromide], the GI50 in data set [3] (setting [14]) came to 200 nM.
